From PMC7982131 (Circulation. Heart Failure, 2021)

Legend:
[1] = tested on: RHR (renal hypertensive rat) model; experiment: RHR model, oral BID study; format: in vivo
[2] = tested on: instrumented anesthetized rats; experiment: Acute hemodynamics, dobutamine single dose 15-min IV infusion; format: in vivo, rat; settings: 1 μg/kg/min IV, N=8
Outline: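 Male Sprague-Dawley rats (≥250 g), anesthetized and surgically instrumented; test agents given as a 15-min IV infusion followed by a 15-min washout. Cardiac output and heart rate were expressed as percentage change from baseline during and after infusion. Paired Student t test was used for significance.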

[3] = tested on: RHR (renal hypertensive rat) model; experiment: RHR model, subcutaneous infusion via osmotic minipump; format: in vivo; settings: SC infusion
Outline: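 Renal hypertensive rats (male Sprague-Dawley) received test compound for 10 days by subcutaneous osmotic minipump. The low dose targeted a steady-state plasma level of ≈100 nmol/L; the high dose targeted ≈10-fold more. SV, CO and diastolic parameters were assessed by echocardiography, with cardiac fibrosis and heart weight also scored. One-way ANOVA with Tukey or Dunnett tests was used.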

[4] = Plasma exposure during and after IV infusion, anesthetized cannulated rats; format: in vivo, rat
[5] = tested on: other GPCRs; experiment: GPCR selectivity assays, cardiovascular receptor safety panel; format: binding, human; settings: tested up to 30 µmol/L
[6] = biological target: T1, human APJ (Homo sapiens, UniProt P35414); experiment: BRET-based biosensor assays; format: cell-based
T1 sequence (P35414 1-380): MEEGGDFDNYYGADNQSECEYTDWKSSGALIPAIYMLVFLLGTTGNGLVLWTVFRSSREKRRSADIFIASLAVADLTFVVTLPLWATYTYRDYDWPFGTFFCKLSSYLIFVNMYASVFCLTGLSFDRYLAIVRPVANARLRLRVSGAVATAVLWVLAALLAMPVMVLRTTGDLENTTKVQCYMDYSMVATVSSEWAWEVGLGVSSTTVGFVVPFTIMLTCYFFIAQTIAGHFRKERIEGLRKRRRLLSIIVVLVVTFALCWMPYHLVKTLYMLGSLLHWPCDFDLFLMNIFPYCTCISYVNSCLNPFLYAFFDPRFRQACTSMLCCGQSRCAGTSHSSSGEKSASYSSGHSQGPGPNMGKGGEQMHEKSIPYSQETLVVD

[7] = Plasma concentrations of BMS-986224 in the RHR studies; format: in vivo, rat; settings: for steady-state plasma concentration: SC 10-day infusion
Outline: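 Renal hypertensive rat model in male Sprague-Dawley rats. Dosing was either a 10-day SC infusion by osmotic minipump or oral BID dosing at 0.1 and 1 mg/kg. The SC low dose targeted a steady-state level of ≈100 nmol/L, and the high dose targeted ≈10-fold more. The oral doses targeted ≈200 nmol/L at peak or trough. Peak, trough and steady-state plasma levels were measured, and AUC(0–24) was derived.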

[8] = tested on: RHR (renal hypertensive rat) model; experiment: RHR model, oral QD study; format: in vivo; settings: both doses (0.06 and 0.2 mg/kg)
[9] = biological target: T1, human APJ; experiment: cAMP inhibition assay, HEK293 ZF cells; format: cell-based
[10] = tested on: instrumented anesthetized rats; experiment: Acute hemodynamics, 15-min IV infusion of BMS-986224; format: in vivo, rat; settings: for CO percentage change from baseline / SV percentage change from baseline: 15 min
Outline: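 Male Sprague-Dawley rats (≥250 g), anesthetized and surgically instrumented, received a 15-min IV infusion of test compound at 1, 10 or 100 μg/kg per min, then a 15-min washout. Vehicle-infused rats served as comparison. SV, CO, dP/dtmax, HR and mean arterial pressure were expressed as percentage change from baseline. Plasma exposure was sampled at each dose.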

[11] = 40 mg/kg/day SC infusion, BID study

CCOC(=O)[C@H](CCc1ccccc1)N[C@@H](C)C(=O)N1CCC[C@H]1C(=O)O [Enalapril]
LV end-diastolic volume vs vehicle [1, 11]: increased | LV mass, heart weight, and EF vs vehicle [1, 11]: reduced | SV, CO, and HR vs vehicle [1, 11]: without significant effect

CC(CCc1ccc(O)cc1)NCCc1ccc(O)c(O)c1 (centres unmarked) [Dobutamine]
Cardiac output % change from baseline [2]: 11.2%

CCOCc1nc(O)c(-c2nnc(Cc3ccc(Cl)cn3)o2)c(O)c1-c1c(OC)cccc1OC [BMS-986224]
other measured parameters (diastolic parameters, cardiac fibrosis, heart weight) [3]: without affecting | SV and CO ([3]; high dose 3 mg/kg/day, 3 mg/kg/day): not noted | Plasma exposure ([4]; 1 μg/kg per minute IV): 95 ± 5 nmol/L | free plasma concentration at the minimum effective dose ([4]; adjusted for protein binding, 1 μg/kg per minute): 2 nmol/L | binding/activity at other GPCRs [5]: did not bind other GPCRs | signaling bias relative to (Pyr1) apelin-13 [6]: lack of bias | relative activity vs (Pyr1) apelin-13, ΔLog (RA) ([6]; ratio of Ymax and EC50, each signaling readout): > 0 | steady-state plasma concentration ([7]; HD): 2686 nmol/L | steady-state plasma concentration ([7]; low dose): 102 nmol/L | area under the plasma drug concentration−time curve (0–24) ([7]; oral 0.1 mg/kg BID): 3.42 µM·h | peak plasma concentration ([7]; oral 0.1 mg/kg BID): 205 ± 11 nmol/L | trough plasma concentration ([7]; oral 0.1 mg/kg BID): 25 ± 4 nmol/L | area under the plasma drug concentration−time curve (0–24) ([7]; oral 1 mg/kg BID): 34.3 µM·h | peak plasma concentration ([7]; oral 1 mg/kg BID): 2095 ± 161 nmol/L | trough plasma concentration ([7]; oral 1 mg/kg BID): 302 ± 29 nmol/L | LV mass or EF vs vehicle ([1]; oral BID, trough): no significant differences | SV and CO [8]: increased | EC50 [9]: 0.02 ± 0.02 nM | CO percentage change from baseline ([10]; 1 μg/kg/min IV): 8.2% | SV percentage change from baseline ([10]; 1 μg/kg/min IV): 6.0% | decrease in mean arterial pressure from baseline ([10]; 10 μg/kg per minute, P<0.001 versus vehicle): 1.9% | CO percentage change from baseline ([10]; 10 μg/kg/min IV): 15.4% | SV percentage change from baseline ([10]; 10 μg/kg/min IV): 12.6% | CO percentage change from baseline ([10]; 100 μg/kg/min IV): 15.9% | SV percentage change from baseline ([10]; 100 μg/kg/min IV): 12.3% | maximum increase in CO ([10]; 15-min IV infusion): ≈ 15% | maximum effective dose ([10]; based on the increases in CO): 10 μg/kg per minute | minimum effective dose ([10]; based on the increases in CO): 1 μg/kg per minute
